Assay results reported in ChEMBL document CHEMBL4308887, “Synthesis and biological evaluation of clovamide analogues with catechol functionality as potent Parkinson's disease agents in vitro and in vivo” (Bioorg Med Chem Lett, 2019).
The source made the active and inactive calls. The calls are words filed in the database; no cut-off is given here.

Assays:
SH-SY5Y [1] = assay: Neuroprotection against H2O2-induced cell death in human SH-SY5Y cells at 100 uM preincubated for 6 hrs followed by H2O2 addition and measured after 24 hrs by MTT assay relative to control; type: functional
How it was run: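 Human SH-SY5Y neuroblastoma cells pretreated with compound at 100 μM for 6 h, then exposed to 600 μM H₂O₂ for 24 h; viability read by MTT and expressed as protection rate relative to untreated control. DMSO below 0.1% in all groups. Primary single-concentration screen; three independent experiments.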

SH-SY5Y [2] = assay: Neuroprotection against H2O2-induced cell death in human SH-SY5Y cells preincubated for 6 hrs followed by H2O2 addition and measured after 24 hrs by MTT assay; type: functional, cell-based
How it was run: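 Primary screen at 100 μM, then dose-response. SH-SY5Y cells pretreated, then exposed to 600 μM H₂O₂ (the level chosen from a 100–1000 μM, 24 h viability titration). EC₅₀ is the concentration giving 50% of maximal effect. N-acetyl-L-cysteine served as positive control. DMSO below 0.1%. Mean ± S.E.M. of three experiments.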

SH-SY5Y [3] = assay: Neuroprotection against H2O2-induced cell death in human SH-SY5Y cells assessed as cell viability at 1 uM preincubated for 6 hrs followed by H2O2 addition and measured after 24 hrs by MTT assay relative to control; type: functional; conditions: read-out: Activity
How it was run: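 SH-SY5Y cells pretreated with 1 at 1 or 10 μM, then exposed to 600 μM H₂O₂. Viability by MTT, expressed as % of control. DMSO below 0.1%. Mean ± S.E.M. of three independent experiments.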

SH-SY5Y [4] = assay: Neuroprotection against H2O2-induced toxicity in human SH-SY5Y cells assessed as LDH release at 10 uM preincubated for 6 hrs followed by H2O2 addition and measured after 24 hrs (reference value: 339.93 +/- 3.66 U/L); type: functional
How it was run: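 Cells pretreated with test agent (1 or 10 μM), then 600 μM H₂O₂; plasma membrane damage read as LDH leakage into medium (U/L). DMSO below 0.1% in all groups. Mean ± S.E.M. of three independent experiments.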

SH-SY5Y [5] = assay: Protection against H2O2-induced oxidative stress in human SH-SY5Y cells assessed as reduction in reactive oxygen species level preincubated for 6 hrs followed by H2O2 addition and measured after 24 hrs by DHE dye based inverted microscopic analysis; type: functional, cell-based
SH-SY5Y [6] = assay: Protection against H2O2-induced apoptosis in human SH-SY5Y cells assessed as improvement in nuclear fragmentation at 1 to 10 uM preincubated for 6 hrs followed by H2O2 addition and measured after 24 hrs by Hoechst 33342 staining based inverted microscopic analysis; type: functional, cell-based
How it was run: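 Hoechst 33342 nuclear staining after pretreatment and 600 μM H₂O₂. Nuclear fragmentation and DNA condensation were scored visually.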

SH-SY5Y [7] = assay: Protection against H2O2-induced apoptosis in human SH-SY5Y cells assessed as viable cells at 1 uM preincubated for 6 hrs followed by H2O2 addition and measured after 24 hrs by Annexin V-FITC/propidium iodide staining based flow cytometry (reference value: 12.4%); type: functional; conditions: read-out: Activity
SH-SY5Y [8] = assay: Protection against H2O2-induced apoptosis in human SH-SY5Y cells assessed as late apoptotic cells at 1 uM preincubated for 6 hrs followed by H2O2 addition and measured after 24 hrs by Annexin V-FITC/propidium iodide staining based flow cytometry (reference value: 3.5%); type: functional
SH-SY5Y [9] = assay: Protection against H2O2-induced apoptosis in human SH-SY5Y cells assessed as late apoptotic cells at 10 uM preincubated for 6 hrs followed by H2O2 addition and measured after 24 hrs by Annexin V-FITC/propidium iodide staining based flow cytometry (reference value: 3.5%); type: functional
SH-SY5Y [10] = assay: Protection against H2O2-induced apoptosis in human SH-SY5Y cells assessed as decrease in cleaved caspase3 expression preincubated for 6 hrs followed by H2O2 addition and measured after 24 hrs by Western blot analysis; type: functional, cell-based
How it was run: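 Western blot of Bax, Bcl-2 and cleaved caspase-3 in SH-SY5Y after pretreatment (1, 10 μM) and 600 μM H₂O₂. β-actin internal standard; Bax/Bcl-2 ratio from densitometry. Mean ± S.E.M., three independent experiments.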

Mus musculus [11] = assay: Induction of motor impairment in C57Bl/6 mouse at 10 mg/kg, ig treated for 10 days measured after 4 to 72 hrs for 3 mins by rota rod test; type: organism-based; conditions: in vivo, po
Mus musculus [12] = assay: Anti-parkinson's activity in MPTP-induced C57Bl/6 mouse model of Parkinson's disease assessed as increase in tyrosine hydroxylase expression in striatum at 10 to 20 mg/kg, ig pretreated for 10 days followed by MPTP challenge measured 10 days post MPTP addition by Western blot analysis; type: functional, organism-based
How it was run: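 Tissue taken 10 days after MPTP injection from mice dosed orally with 1 (10 or 20 mg/kg). TH in SNpc and striatum by western blot, and by DAB immunostaining. Three of the mice per group analysed. Mean ± S.D., n = 6 mice/group.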

Mus musculus [13] = assay: Anti-parkinson's activity in MPTP-induced C57Bl/6 mouse model of Parkinson's disease assessed as increase in SOD activity in substantia nigra administered intragastrically pretreated for 10 days followed by MPTP challenge measured 10 days post MPTP addition by xanthine oxidase method; type: functional, organism-based
How it was run: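 Striatum and SNpc from MPTP-treated mice dosed orally with 1 at 10 or 20 mg/kg. MDA level and SOD activity measured. Mean ± S.D., n = 6 mice/group.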

[14] = Volume of distribution at steady state in Sprague-Dawley rat at 25 mg/kg, po by LC-MS/MS analysis; type: ADME, organism-based; conditions: in vivo
How it was run: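 Male Sprague–Dawley rats (n = 3) dosed i.v. 5 mg/kg (5% DMSO, 2% F68, 93% saline) or p.o. 25 mg/kg (0.5% methylcellulose, 1% Tween 80). Orbital blood at 0.083–24 h (12 points). Plasma concentration–time profiles gave Cl, Vdss, AUC, T1/2, Tmax, Cmax, MRT and absolute F.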

[15] = Clearance in Sprague-Dawley rat at 5 mg/kg, iv by LC-MS/MS analysis; type: ADME, organism-based; conditions: in vivo
How it was run: (§1)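 Male Sprague–Dawley rats dosed with 1 at 5 mg/kg i.v. (vehicle 5% DMSO, 2% F68, 93% saline) or 25 mg/kg p.o. (0.5% methylcellulose with 1% Tween 80). Orbital blood sampled at 0.083–24 h, 12 time points. Plasma PK parameters derived. Mean ± SD, n = 3.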

[16] = MRT in Sprague-Dawley rat at 5 mg/kg, iv by LC-MS/MS analysis; type: ADME, organism-based; conditions: in vivo; how it was run: as §1
[17] = Activation of PI3K/Akt/mTOR signaling in human SH-SY5Y cells assessed as up regulation of HO-1 expression after 24 hrs by Western blot analysis; type: cell-based
How it was run: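 HO-1 western blot in SH-SY5Y cells incubated 24 h with 1 at 0.1, 1 or 10 μM, without H₂O₂. Band densitometry expressed as % of control. Mean ± S.E.M. from three independent experiments.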

[18] = Activation of PI3K/Akt/mTOR signaling in human SH-SY5Y cells assessed as up regulation of H2O2-induced HO-1 expression at 10 uM preincubated for 6 hrs followed by H2O2 addition and after 24 hrs by Western blot analysis (reference value: 181.53 +/- 24.67%); type: cell-based
How it was run: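 SH-SY5Y cells pretreated 6 h with 1 (1 or 10 μM), then exposed to 600 μM H₂O₂ for 24 h. HO-1 measured by western blot with densitometry and expressed as % of control. Mean ± S.E.M., three independent experiments.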

COC(=O)[C@H](Cc1ccccc1)NC(=O)/C=C/c1ccc(O)c(O)c1 [N-CAFFEOYL-PHENYLALANINE METHYL ESTER]
Activity (SH-SY5Y [1]): >50%
EC50 (SH-SY5Y [2]): 4.26 µM
viability at 1 µM (SH-SY5Y [3]): 68.3%
Activity (SH-SY5Y [4]): 180.66 U/L
Activity (SH-SY5Y [5]): Dose-dependent effect
Activity (SH-SY5Y [6]): Active
viability at 1 µM (SH-SY5Y [7]): 72%
Activity (SH-SY5Y [8]): 3.9%
Activity (SH-SY5Y [9]): 1.5%
Activity (SH-SY5Y [10]): Dose-dependent effect
Activity (Mus musculus [11]): Non-Toxic
Activity (Mus musculus [12]): Active
Activity (Mus musculus [13]): Dose-dependent effect
Vdss [14]: 5.98 L/kg
clearance [15]: 25.5 mL/min/kg
MRT [16]: 1.45 h
Activity [17]: Dose-dependent effect
Activity [18]: 325%
